This note sets out measurements from ChEMBL document CHEMBL1149279, “2,4,6-trisubstituted pyrimidines as a new class of selective adenosine A1 receptor antagonists” (J Med Chem, 2004).

The target in test [1] is T1, Adenosine receptor A2a (Homo sapiens, UniProt P29274). The test can be described thus: Displacement of [3H]ZM241385 from human adenosine A2A receptor expressed in HEK293 cells at 1 uM. Type of test: cell-based. On the technique in general: In a radioligand displacement assay an active substance lowers the binding of a labelled ligand.
For test [2], the target named is T2, Adenosine receptor A3 (Homo sapiens, UniProt P0DMS8).
T2 sequence (P0DMS8 whole entry): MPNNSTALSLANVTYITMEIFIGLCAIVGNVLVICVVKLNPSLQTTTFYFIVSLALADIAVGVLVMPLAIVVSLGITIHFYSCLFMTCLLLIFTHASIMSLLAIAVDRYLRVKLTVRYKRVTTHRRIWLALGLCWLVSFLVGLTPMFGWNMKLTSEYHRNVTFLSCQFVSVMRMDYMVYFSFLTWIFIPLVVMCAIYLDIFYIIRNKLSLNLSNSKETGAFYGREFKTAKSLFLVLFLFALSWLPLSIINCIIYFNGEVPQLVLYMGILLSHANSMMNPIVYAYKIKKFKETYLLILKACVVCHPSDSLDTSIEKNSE
Put plainly: Displacement of [125I]AB-MECA from human adenosine A3 receptor expressed in HEK293 cells. Type of test: cell-based.

Test [3] deals with Adenosine receptors; A1 & A3 (Homo sapiens) (UniProt P30542+P0DMS8). Put plainly: Selectivity for human adenosine A1 receptor over human adenosine A3 receptor. Format: protein assay.
Test [4] concerns the target T1, Adenosine receptor A2a. The test can be described thus: Displacement of [3H]ZM-241385 from human adenosine A2A receptor expressed in HEK293 cells. Format: cell-based.
Test [5] has as its target T3, Adenosine receptor A2b (Homo sapiens) (UniProt P29275).
T3 sequence (whole entry): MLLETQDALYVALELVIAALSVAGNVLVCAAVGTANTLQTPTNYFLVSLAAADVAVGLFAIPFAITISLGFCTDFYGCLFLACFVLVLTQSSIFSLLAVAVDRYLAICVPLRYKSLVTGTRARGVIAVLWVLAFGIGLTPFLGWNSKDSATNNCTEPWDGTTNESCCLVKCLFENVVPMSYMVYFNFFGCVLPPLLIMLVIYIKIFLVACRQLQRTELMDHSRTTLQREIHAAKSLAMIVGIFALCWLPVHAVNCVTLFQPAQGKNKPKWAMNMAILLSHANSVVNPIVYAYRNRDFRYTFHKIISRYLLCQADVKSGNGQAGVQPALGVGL
Put plainly: Displacement of [3H]MRS1754 from human adenosine A2B receptor expressed in CHO cells at 1 uM. Format: cell-based. An outline of the steps:
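CHO cells stably transfected with human A2B supply the membranes (20 μg protein). [3H]MRS1754 at 1.2 nM final, 1 h at 25 °C in 50 mM Tris/HCl, 10 mM MgCl2, 1 mM EDTA, 0.01 w/v % CHAPS. Nonspecific binding with 1 mM NECA. Filtration and scintillation counting; % displacement at 1 μM, n = 2.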

In test [6] the target is T4, Adenosine receptor A1 (Homo sapiens, UniProt P30542).
T4 sequence (P30542 whole entry): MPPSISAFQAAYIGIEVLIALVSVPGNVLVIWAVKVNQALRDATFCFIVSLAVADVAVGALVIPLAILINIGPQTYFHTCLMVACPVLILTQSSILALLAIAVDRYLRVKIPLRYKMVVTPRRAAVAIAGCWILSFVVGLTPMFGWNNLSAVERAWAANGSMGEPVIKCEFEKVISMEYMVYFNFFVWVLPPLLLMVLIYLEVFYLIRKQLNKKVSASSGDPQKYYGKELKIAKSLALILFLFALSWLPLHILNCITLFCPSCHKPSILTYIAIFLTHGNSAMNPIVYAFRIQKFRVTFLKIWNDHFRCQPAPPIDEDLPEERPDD
Put plainly: Displacement of [3H]DPCPX from human adenosine A1 receptor expressed in CHO cells. Type of test: cell-based.

The target in test [7] is T5, Adenosine receptor A3 (Homo sapiens) (UniProt P0DMS8).
T5 sequence (whole entry): T2 sequence (P0DMS8 whole entry)
Put plainly: Displacement of [125I]AB-MECA from human adenosine A3 receptor expressed in HEK293 cells at 1 uM. Format: cell-based.

Test [8] has as its target T6, Adenosine receptor A1 (Homo sapiens) (UniProt P30542).
T6 sequence (whole entry): T4 sequence (P30542 whole entry)
The test can be described thus: Displacement of [3H]DPCPX from human adenosine A1 receptor expressed in CHO cells at 1 uM. Format: cell-based.

In test [9] the target is T6, Adenosine receptor A1 (Homo sapiens). The test can be described thus: Antagonist activity at human adenosine A1 receptor expressed in CHO cells assessed as effect on forskolin-stimulated cAMP production at 1 uM. Type of test: functional, cell-based. On the set-up: scale not given: the % may be the effect or the level left. Conditions: filed as antagonist; call rule not given here. An outline of the steps:
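Human A1-expressing CHO cells, 2 × 10^5/well, grown overnight; in HEPES/DMEM (pH 7.4) with adenosine deaminase 0.8 IU/mL, rolipram 50 μM and cilostamide 50 μM, 30 min at 37 °C. Then CPA 1 μM, test compound 1 μM, 10 min; forskolin 10 μM added for 15 min. Stopped with ice-cold 0.1 M HCl. cAMP measured by [3H]cAMP/PKA competition; normalized to CPA (0%) and forskolin (100%). Three independent experiments in duplicate.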
In general terms: Changes in cAMP serve as a functional read-out for many G protein-coupled receptors.

Test [10] has the same target. The test can be described thus: Antagonist activity at human adenosine A1 receptor expressed in CHO cells assessed as reversal of CPA-induced effect on forskolin-stimulated cAMP production at 10 uM. Format: functional, cell-based. Conditions: filed as antagonist.

Structures are written as SMILES.

The Ki is a dissociation constant, usually derived from enzyme kinetics or from competition with a known ligand.

T1 sequence (P29274 whole entry): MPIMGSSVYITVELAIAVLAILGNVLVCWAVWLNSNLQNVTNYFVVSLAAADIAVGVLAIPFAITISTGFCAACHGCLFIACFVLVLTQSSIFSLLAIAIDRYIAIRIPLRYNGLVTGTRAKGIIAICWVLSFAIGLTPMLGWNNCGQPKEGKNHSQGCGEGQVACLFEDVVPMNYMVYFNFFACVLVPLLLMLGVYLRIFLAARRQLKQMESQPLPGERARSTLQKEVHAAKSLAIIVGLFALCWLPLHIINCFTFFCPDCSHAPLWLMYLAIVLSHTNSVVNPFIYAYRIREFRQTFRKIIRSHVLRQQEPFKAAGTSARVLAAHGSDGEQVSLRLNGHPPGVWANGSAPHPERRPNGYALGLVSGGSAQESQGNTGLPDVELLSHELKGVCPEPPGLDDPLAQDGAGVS

In the case of `CC(=O)Nc1nc(-c2ccccc2)cc(-c2ccccc2)n1`, the Activity in test [1] was 31%. Besides, the Ki in test [2] was 237 nM (antagonist).

In the case of `CCC(=O)Nc1cc(-c2ccccc2)nc(-c2ccccc2)n1`, in test [3], the Selectivity ratio was found to be 2. Also, the Ki in test [4] is 81.9 nM (antagonist); in test [2] it was 22.4 nM (antagonist).

In the case of `O=C(Nc1cc(-c2ccccc2)nc(-c2ccccc2)n1)C1CCC1`, the figures for the Ki in [4] and in test [2] were 179 nM (antagonist) and 178 nM (antagonist), respectively. Also, the Activity in [5] (filed as antagonist) was 74%.

Take `CC(C)C(=O)Nc1cc(-c2ccccc2)nc(-c2ccccc2)n1`: the Selectivity ratio in test [3] was 24. Besides, the figures for the Ki in test [4] and in [2] were 376 nM (antagonist) and 267 nM (antagonist), respectively.

As for `O=C(Nc1nc(-c2ccccc2)cc(-c2ccccc2)n1)c1cccc(Cl)c1`, the Activity in test [1] worked out at 22%; in test [7], 41%. Further, the Ki in test [6] was 368 nM (antagonist).

On to `CCC(CC)C(=O)Nc1cc(-c2ccccc2)nc(-c2ccccc2)n1`, for which the Ki in test [4] was 381 nM (antagonist). The figures for the Activity in test [7] and in test [5] (filed as antagonist) were 57% and 72%, respectively.

Take `CC(C)(C)C(=O)Nc1cc(-c2ccccc2)nc(-c2ccccc2)n1`: the Activity in [1] was determined as 18%; in test [7], 49%.

On to `CC(=O)Nc1cc(-c2ccccc2)nc(-c2ccccc2)n1`, for which the Ki was 489 nM (antagonist) in test [4] and 6.88 nM (antagonist) in [2].

In the case of `CC(C)CC(=O)Nc1cc(-c2ccccc2)nc(-c2ccccc2)n1`, the inhibitory constant (Ki) is given as 157 nM (antagonist) in test [4] and 447 nM (antagonist) in [2].

As to `O=C(Nc1nc(-c2ccccc2)cc(-c2ccccc2)n1)c1ccccc1`, the Activity in test [1] is 5%; in test [7] it was 38%. The inhibitory constant (Ki) in [6] was 309 nM (antagonist).

`CCC(CC)C(=O)Nc1nc(-c2ccccc2)cc(-c2ccccc2)n1`: the values for the Activity in test [1] and in [7] were 11% and 27%, respectively. Besides, in test [6], the Ki is 27.1 nM (antagonist).

For `COc1ccc(C(=O)Nc2nc(-c3ccccc3)cc(-c3ccccc3)n2)cc1`, the figures for the Activity in test [1], in test [8] and in test [7] were 45%, 31% and 41%, respectively.

On to `CCCC(=O)Nc1nc(-c2ccccc2)cc(-c2ccccc2)n1`, for which the Activity in test [1] is 7%; in [7], 38%; in test [5] (filed as antagonist), 54%. The Ki in [6] was 3.7 nM (antagonist).

`O=C(Nc1nc(-c2ccccc2)cc(-c2ccccc2)n1)C1CCC1`: the Activity worked out at 33% in [1] and 18% in test [7]. Also, in test [6], the Ki is given as 107 nM (antagonist).

With `O=C(Nc1nc(-c2ccccc2)cc(-c2ccccc2)n1)c1ccc(Cl)cc1`, the Activity in test [1] and in test [8] was 0% each time. Also, the Ki in [2] is 3280 nM (antagonist).

Take `COc1ccc(C(=O)Nc2cc(-c3ccccc3)nc(-c3ccccc3)n2)cc1`: the Activity in test [1] amounted to 0%; in test [8], 30%. For the same molecule, in [2], the inhibitory constant (Ki) is 1170 nM (antagonist).

As to `O=C(Nc1cc(-c2ccccc2)nc(-c2ccccc2)n1)C1CCCC1`, the Ki in test [4] is 196 nM (antagonist); in [2] it was 170 nM (antagonist). For the same molecule, the Activity in test [5] (filed as antagonist) was 52%; in test [9], 60%; in test [10] it was “Antagonist”.

Regarding `CCCCCC(=O)Nc1cc(-c2ccccc2)nc(-c2ccccc2)n1`, the Activity in [1] came to 48%. In addition, the Ki in test [6] is 109 nM (antagonist); in [2], 392 nM (antagonist).

Regarding `Cc1ccc(C(=O)Nc2nc(-c3ccccc3)cc(-c3ccccc3)n2)cc1`, the Activity in test [1] is 0%; in test [8], 37%; in [7] it was 13%.

Turning to `CC(C)(C)CC(=O)Nc1cc(-c2ccccc2)nc(-c2ccccc2)n1`, the Activity in [1] worked out at 32%; in test [7], 39%; in test [5], 4%.

Consider `O=C(Nc1nc(-c2ccccc2)cc(-c2ccccc2)n1)C1CCCCC1`, for which the Activity in test [1] turned out to be 31%; in test [7], 9%. For the same molecule, in [6], the Ki is 119 nM (antagonist).

As for `CCCCC(=O)Nc1nc(-c2ccccc2)cc(-c2ccccc2)n1`, the Activity in test [1] came to 0%; in [7] it was 23%. For the same molecule, the Ki in [6] was 27.6 nM (antagonist).

With `CC(C)C(=O)Nc1nc(-c2ccccc2)cc(-c2ccccc2)n1`, the results for the Activity in [1], in test [7] and in test [5] (filed as antagonist) were 44%, 45% and 79%, respectively. Also, the Ki in test [6] was 8.87 nM (antagonist).

For `O=C(Nc1cc(-c2ccccc2)nc(-c2ccccc2)n1)C1CCCCC1`, in test [4], the Ki is listed as 208 nM (antagonist). In addition, in test [7], the Activity came out at 32%.

With `CCC(=O)Nc1nc(-c2ccccc2)cc(-c2ccccc2)n1`, the figures for the Ki in test [6], in [4] and in test [2] were 46.4 nM (antagonist), 893 nM (antagonist) and 547 nM (antagonist), respectively.

As to `O=C(Nc1cc(-c2ccccc2)nc(-c2ccccc2)n1)C1CC1`, the Ki is reported as 7.58 nM (antagonist) in [6], 189 nM (antagonist) in [4] and 25 nM (antagonist) in test [2].

As to `CCCCCC(=O)Nc1nc(-c2ccccc2)cc(-c2ccccc2)n1`, the Activity in test [1] was found to be 0%; in test [8] it was 28%; in [7], 24%.

With `O=C(Nc1nc(-c2ccccc2)cc(-c2ccccc2)n1)C1CCCC1`, the Activity in [1] came out at 11%; in test [7], 39%; in test [5], 42%. Besides, in test [6], the Ki is recorded as 11.4 nM (antagonist).

As for `O=C(Nc1nc(-c2ccccc2)cc(-c2ccccc2)n1)C1CC1`, the inhibitory constant (Ki) was 24.9 nM (antagonist) in [6], 228 nM (antagonist) in test [4] and 676 nM (antagonist) in test [2].

With `CCCC(=O)Nc1cc(-c2ccccc2)nc(-c2ccccc2)n1`, the values for the inhibitory constant (Ki) in test [4] and in test [2] were 124 nM (antagonist) and 167 nM (antagonist), respectively.

In the case of `O=C(Nc1nc(-c2ccccc2)cc(-c2ccccc2)n1)c1ccc(Cl)c(Cl)c1`, the Activity in [1] amounted to 0%; in test [8], 0%; in test [7], 30%.

Turning to `CCC(C)C(=O)Nc1cc(-c2ccccc2)nc(-c2ccccc2)n1` (centres undefined), the values for the Ki in [4] and in [2] were 899 nM (antagonist) and 147 nM (antagonist), respectively. The Activity in test [5] is 44%; in test [9], 60%; in [10], “Antagonist”.

On to `CC(C)CC(=O)Nc1nc(-c2ccccc2)cc(-c2ccccc2)n1`, for which the Activity was 42% in test [1] and 23% in test [7]. In test [6], the Ki is recorded as 25.1 nM (antagonist).

In the case of `O=C(Nc1cc(-c2ccccc2)nc(-c2ccccc2)n1)c1ccc(Cl)cc1`, the figures for the Activity in test [1], in [8] and in test [7] were 0%, 35% and 33%, respectively.

As for `O=C(Nc1cc(-c2ccccc2)nc(-c2ccccc2)n1)c1ccccc1`, the Activity in test [1] stood at 17%. Also, the Selectivity ratio in [3] stood at 2. The Ki in test [2] was 1300 nM (antagonist).

Regarding `CC(C)(C)C(=O)Nc1nc(-c2ccccc2)cc(-c2ccccc2)n1`, the results for the Activity in [1] and in [7] were 0% and 4%, respectively. In addition, the Ki in [6] is listed as 224 nM (antagonist).
